Test results as given in ChEMBL document CHEMBL1914307, “Small molecular CD4 mimics as HIV entry inhibitors” (Bioorg Med Chem, 2011).

Experiments:
[1] = Cytotoxicity against mock-infected human PM1 cells expressing CCR5 by WST-8 assay; assay type: cell-based
Procedure, shortened: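 Viability of mock-infected PM1/CCR5 cells determined by WST-8; CC50 = concentration reducing viability by half; mean of at least three independent experiments.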

[2] = test system: Human immunodeficiency virus 1; test: Antiviral activity against HIV1 infected in human PM1 cells expressing CCR5 assessed as inhibition of virus-induced cytopathogenicity by multi-round assay; assay type: functional, organism-based; details: Human immunodeficiency virus 1, PM1
Procedure, shortened: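 HIV-1-induced cytopathogenicity measured in PM1/CCR5 cells over multiple rounds of infection; IC50 from inhibition of cytopathic effect; mean of at least three independent experiments.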

PM1 = test: Induction of gp120 conformational change in R5 tropic Human immunodeficiency virus 1 subtype B isolate JR-FL infected in human PM1 cells assessed as binding of anti-HIV1 mAb 4C11 measuring mean fluorescence intensity at 100 uM preincubated for 15 mins by FACS analysis using antibody staining (reference value: 14.94 fluorescence intensity); assay type: cell-based
Procedure, shortened: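 Env-expressing PM1 cells were pretreated with the CD4 mimic, then stained with the CD4-induced anti-envelope mAb 4C11 at 4 °C for 15 min. Cells were washed in PBS and detected with FITC-conjugated goat anti-human IgG. The read-out was flow cytometry on gated PM1 cells, giving the mean fluorescence intensity of 4C11. Anti-human CD19 served as the control antibody. Data are representative of at least two independent experiments.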

[3] = Ratio of compound CC50 to NBD-556 CC50 for mock-infected human PM1 cells expressing CCR5 by WST-8 assay; assay type: ADME, cell-based
[4] = test system: Human immunodeficiency virus 1; test: Antiviral activity against R5 tropic HIV1 YTA infected in human TZM-bl cells assessed as beta-galactosidase activity preincubated for 15 mins before infection measured after 2 days by single-round assay using luminometry; assay type: functional, organism-based; details: Human immunodeficiency virus 1, YTA
Procedure, shortened: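 Single-round infection of TZM-bl cells with R5 YTA virus; beta-galactosidase read as relative light units; IC50 = concentration giving 50% reduction vs virus control wells; mean of at least three independent experiments.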

[5] = Selectivity index, ratio of CC50 for mock-infected human PM1 cells expressing CCR5 to IC50 for R5 tropic HIV1 YTA infected in human TZM-bl cells; assay type: functional
Procedure, shortened: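 SI calculated as CC50 (WST-8 viability, mock-infected PM1/CCR5 cells) divided by IC50 (beta-galactosidase reduction after single-round YTA infection of TZM-bl cells).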

Row | SMILES | CC50 [1] [µM] | IC50 [2] [µM] | Flu intensity (PM1) | selectivity ratio [3] | IC50 [4] [µM] | Ratio CC50/IC50 [5]
1 | O=C(Nc1ccc(Cl)cc1)C(=O)NC1CC2(CCCCC2)NC2(CCCCC2)C1 (configuration not stated) | 120 | 0.56 | 22.2 | 4 | 0.68 | 176
2 | O=C(NCCc1ccccn1)C(=O)Nc1ccc(Cl)cc1 | 480 | – | 15.4 | – | 19.8 | 24
3 | O=C(Nc1ccc(F)cc1)C(=O)Nc1ccc(Cl)cc1 | > 500 | – | 15.2 | – | 3.1 | >160
4 | O=C(Nc1ccc(Cl)cc1)C(=O)NC1CCNCC1 | 51 | – | 20.5 | – | 7 | 7.3
5 | Cc1ccc(NC(=O)C(=O)NC2CC(C)(C)NC(C)(C)C2)cc1 | 260 | – | – | – | 8.4 | 31
6 | O=C(Nc1ccc(Cl)cc1)C(=O)NC1CCN(C(=O)Nc2ccccc2)CC1 | 6.2 | – | – | – | 11 | 0.56
7 | NC(=S)N1CCC(NC(=O)C(=O)Nc2ccc(Cl)cc2)CC1 | 42 | – | 20.2 | – | 5.5 | 7.6
8 | CC1(C)CC(NC(=O)C(=O)Nc2ccc(Cl)cc2)CC(C)(C)N1 | 35 | 0.9 | 23.1 | – | 0.61 | 57
9 | O=C(Nc1ccc(Cl)cc1)C(=O)Nc1ccc(Br)cc1 | > 500 | – | – | – | > 100 | –
10 | N=C(N)N1CCC(NC(=O)C(=O)Nc2ccc(Cl)cc2)CC1.O=C(O)C(F)(F)F | 72 | – | 20.9 | – | 6.1 | 12
11 | NC(=O)N1CCC(NC(=O)C(=O)Nc2ccc(Cl)cc2)CC1 | 310 | – | 16 | – | 8.3 | 37
12 | O=C(Nc1ccc(Cl)cc1)C(=O)NC1CCN(C(=O)c2ccccc2)CC1 | – | – | 17.8 | – | 5.1 | –
13 | O=C(Nc1ccc(Cl)cc1)C(=O)Nc1ccc(Cl)cc1 | > 500 | – | – | – | > 100 | –
